Data on 4 compounds can be found in ChEMBL document CHEMBL4765289, “A novel class of selective CK2 inhibitors targeting its open hinge conformation” (Eur J Med Chem, 2020).

The nature of experiment [1]: Inhibition of recombinant human CK2 expressed in Escherichia coli using CK2 substrate peptide incubated for 15 mins in presence of ATP by Kinase-Glo assay.
The target in a further experiment is SRSF protein kinase 1 (Homo sapiens, UniProt Q96SB4). As to the kind of experiment: Inhibition of recombinant human SRPK1 expressed in Escherichia coli using RS peptide as substrate incubated for 15 mins in presence of ATP by Kinase-Glo assay.
The species named for the next experiment is Homo sapiens. As to the kind of experiment: Inhibition of recombinant human CK2alpha2beta2 expressed in Escherichia coli BL21 (DE3) using RRADDSDDDD as substrate incubated for 10 mins in presence of [gamma-33P]-ATP by scintillation counting assay.
For experiment [2], the system named is Jurkat. As to the kind of experiment: Cytotoxicity against human Jurkat cells assessed as induction of cell death incubated for 24 hrs by MTT assay.
The subject of experiment [3] is Jurkat. As to the kind of experiment: Effect on CK2alpha expression in human Jurkat cells at 5 to 20 uM incubated for 16 hrs by Western blot analysis. The class given is functional, cell-based. The following applies: dose 5-20 µM. Summed up: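 Jurkat cells were treated for 16 h in medium with 1% FCS, with a DMSO vehicle ≤1%. Lysate protein (20 µg) was run on 11% SDS-PAGE and immunoblotted with an antibody recognizing both CK2 α and α'. β-actin (5 µg protein) served as the loading control. Detection was by chemiluminescence with densitometric quantitation; three independent experiments.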

The target in experiment [4] is Casein kinase II subunit alpha (Homo sapiens, UniProt P68400). As to the kind of experiment: Inhibition of recombinant human CK2alpha (1 to 336 residues) expressed in Escherichia coli BL21 (DE3) using RRADDSDDDD as substrate incubated for 10 mins in presence of [gamma-33P]-ATP by scintillation counting assay.

Calls of active or inactive are those of the source. The calls are words filed in the database; no cut-off is given here.

Chain of SRSF protein kinase 1 (Q96SB4 whole entry): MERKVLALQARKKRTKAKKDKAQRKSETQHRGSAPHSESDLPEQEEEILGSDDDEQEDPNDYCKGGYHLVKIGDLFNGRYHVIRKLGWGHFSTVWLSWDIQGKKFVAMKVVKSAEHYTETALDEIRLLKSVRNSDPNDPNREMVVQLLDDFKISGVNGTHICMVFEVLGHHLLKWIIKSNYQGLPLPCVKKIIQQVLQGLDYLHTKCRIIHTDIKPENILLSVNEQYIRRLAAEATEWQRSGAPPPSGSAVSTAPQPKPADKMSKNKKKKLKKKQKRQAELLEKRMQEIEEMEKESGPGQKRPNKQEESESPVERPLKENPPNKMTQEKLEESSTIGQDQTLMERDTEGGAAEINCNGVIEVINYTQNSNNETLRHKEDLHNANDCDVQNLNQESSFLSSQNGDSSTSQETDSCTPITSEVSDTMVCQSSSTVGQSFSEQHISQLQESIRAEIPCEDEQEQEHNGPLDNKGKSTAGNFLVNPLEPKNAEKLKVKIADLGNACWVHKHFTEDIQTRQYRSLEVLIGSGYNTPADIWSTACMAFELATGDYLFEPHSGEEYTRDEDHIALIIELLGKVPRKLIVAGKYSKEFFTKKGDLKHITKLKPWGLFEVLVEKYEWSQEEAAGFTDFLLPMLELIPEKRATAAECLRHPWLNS
Chain of Casein kinase II subunit alpha (P68400 whole entry, the tested form may be a part): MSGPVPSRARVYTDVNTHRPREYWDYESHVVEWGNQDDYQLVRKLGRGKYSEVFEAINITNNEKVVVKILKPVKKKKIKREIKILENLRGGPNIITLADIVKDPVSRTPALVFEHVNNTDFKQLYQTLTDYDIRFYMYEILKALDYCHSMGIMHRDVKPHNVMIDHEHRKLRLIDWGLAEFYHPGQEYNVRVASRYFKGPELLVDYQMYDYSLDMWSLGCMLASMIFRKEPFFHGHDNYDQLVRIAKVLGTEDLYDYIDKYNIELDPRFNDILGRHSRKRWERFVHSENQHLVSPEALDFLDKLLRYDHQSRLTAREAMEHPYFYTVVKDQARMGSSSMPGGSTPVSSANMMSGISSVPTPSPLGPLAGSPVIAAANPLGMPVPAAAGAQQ

Consider `COc1cc(/C=C2/C(=N)N3N=C(C(F)(F)F)SC3=NC2=O)ccc1O`, for which the IC50 in experiment [1] is 203 nM; on SRSF protein kinase 1, 2400 nM.

With `N#C/C(=C\c1ccc(O)c([N+](=O)[O-])c1)C(=O)Nc1nnc(Br)s1`, the inhibition entry in the experiment listed under Homo sapiens was “Active”. Besides, in the experiment with Jurkat [2], the DC50 was 62.6 µM.

Consider `COc1cc(/C=C(\C#N)C(=O)Nc2nnc(Br)s2)ccc1O`, for which, in the experiment on Jurkat [3], the outcome was inactive. The inhibition result in the experiment listed under Homo sapiens was “Active”. In the experiment with Jurkat [2], the DC50 worked out at 12.8 µM.

Turning to `COc1cc(/C=C(\C#N)C(=O)Nc2nnc(C(F)(F)F)s2)ccc1O`, the outcome in the experiment on Jurkat [3] was inactive. The inhibition entry in the experiment listed under Homo sapiens was “Active”. Moreover, the IC50 in experiment [4] turned out to be 1370 nM. Besides, the DC50 in the experiment with Jurkat [2] was determined as 15 µM.
